# Compound activity from PubChem.
# NPY-Y1 PAM-ag – NPY-Y1 receptor potentiators or agonists, primary screen, cell-based; Neuropeptide Y receptor type 1 (Homo sapiens), P25929; NPY-Y1 expressing cells, potentiator/agonist activation; activation, % at 3.6 µM; 0.37% of 220,000 active; in the data active = activation above about 33%, passing the limit was not always enough;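 also: cells stimulated with NPY at EC10 then isoproterenol at EC100; 0% = low agonist plus stimulus and 100% = saturating agonist plus stimulus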
# Measles CPE – compounds protecting cells from measles virus cytopathic effect, primary screen, measles RdRp inhibitor project, single point, MLSMR library, absorbance; 1.5% of 140,000 active; Measles virus-infected cells, CPE protection; AID 841, 2007; protection (pct of control), % at 4 µM; in the data active = protection mostly above about 24%, no sharp cut-off; inactive = mostly below about 26%
# NPY-Y2 antag – NPY-Y2 receptor antagonists, primary screen, cell-based; Neuropeptide Y receptor type 2 (Homo sapiens), P49146; NPY-Y2 expressing cells, antagonist mode; inhibition, % at 2.7 µM; 0.99% of 140,000 active;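 also: 0% = vehicle with agonist challenge and 100% = reference antagonist with challenge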
# Target sequence (P49146 whole entry, looked up): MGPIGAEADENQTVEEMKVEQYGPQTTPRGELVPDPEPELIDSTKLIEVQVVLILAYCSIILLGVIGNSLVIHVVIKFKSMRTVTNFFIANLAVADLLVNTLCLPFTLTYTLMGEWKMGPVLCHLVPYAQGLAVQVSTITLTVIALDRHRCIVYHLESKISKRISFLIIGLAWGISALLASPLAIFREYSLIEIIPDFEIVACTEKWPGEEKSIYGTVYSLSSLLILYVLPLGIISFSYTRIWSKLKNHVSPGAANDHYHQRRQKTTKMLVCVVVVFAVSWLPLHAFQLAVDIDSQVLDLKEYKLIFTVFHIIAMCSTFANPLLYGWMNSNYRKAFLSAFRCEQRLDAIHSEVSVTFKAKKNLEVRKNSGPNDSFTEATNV
# NPY2 pot ag – NPY-Y2 potentiators or agonists, primary screen, cell-based; Neuropeptide Y receptor type 2 (Homo sapiens), P49146; cells expressing NPY-Y2, potentiator/agonist read-out; activation, % at 3.6 µM; 0.45% of 220,000 active; AID 1359, 2008; in the data active = activation above about 27%;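 also: cells stimulated with NPY near EC25 plus isoproterenol at EC100; 0% = vehicle plus submaximal agonist and 100% = vehicle plus saturating agonist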
# NPY Y1 blocker – NPY-Y1 receptor antagonists, primary screen, cell-based | Neuropeptide Y receptor type 1 (Homo sapiens), P25929 | HEK293-CNG Y1 cells, membrane potential fluorescence; NPY at EC95, then isoproterenol | inhibition, % at 3.6 µM | 1% of 200,000 active | AID 1040, 2008;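 active = inhibition above the campaign mean inhibition of all tested compounds plus 3 SD, cut at about 20% in these data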;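 also: 0% = DMSO wells given NPY plus isoproterenol and 100% = isoproterenol alone without NPY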
#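 Material: Y1- and CNG-channel-expressing HEK293 cells / Probe or stimulus: NPY 25 nM then isoproterenol 1 µM plus Ro 20-1724 25 µM / Doses: 3.6 µM single dose, DMSO 0.4% / Schedule: compound incubation 1 h at room temperature, readout 45 min post-stimulation / Signal: membrane potential fluorescence / Benchmarks: isoproterenol-only wells as full block versus NPY-plus-isoproterenol wells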
# MDM2 E3 inh – MDM2-luciferase reporter signal enhancers, primary screen, MDM2 E3 ligase inhibitor project, cell-based, luminescence, 1536-well; signal enhancement, % at 5 µM; cell-based MDM2 ubiquitination luciferase reporter, 2 h; 0 = plate control, 100 = twice control, blank-subtracted; 0.11% of 210,000 active; AID 1230, 2008; E3 ubiquitin-protein ligase Mdm2 (Homo sapiens), Q00987;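 active = signal enhancement of 30% or more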;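 also: luminescence tracks abundance of the self-degrading MDM2-luciferase fusion protein; higher signal means inhibition of MDM2 E3 ligase activity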
#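 Assay system: stable mammalian line carrying autodegrading MDM2–luciferase fusion reporter; amount: 2000 cells seeded into each well; buffer or medium: DMEM; benchmarks: plate control and blank wells; signal: luciferase luminescence; timing: 2 h compound exposure at 37 °C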
# NPY1 antag conf – NPY-Y1 receptor antagonists, retest of hits, confirmation, HEK293-CNG cells, membrane potential fluorescence, triplicate. cAMP; NPY challenge against isoproterenol-raised cAMP. shares compounds with NPY Y1 blocker. inhibition, % at 3.6 µM. 21% of 1,200 active; in the data active = inhibition above about 20%;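 also: 0% = vehicle with agonist plus stimulus and 100% = stimulus alone without agonist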
# NPY2 antag ctr – NPY-Y2 receptor antagonists, selectivity check, confirmation, counter-screen for NPY-Y1 antagonist project, HEK293-CNG cells, membrane potential fluorescence, triplicate. antagonism; cells given NPY, then isoproterenol. shares compounds with NPY Y1 blocker. 28% of 1,200 active. inhibition, % at 3.6 µM;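 also: 0% = DMSO with agonist challenge and 100% = reference antagonist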
# An asterisk follows results filed as active; . = no result shown. Compounds with a hit are over-represented: about 2.8% of the library has one in this group of screens. Rule as the data show it, unless noted: active = inhibition above about 17%; inactive = the rest.
SMILES,NPY-Y1 PAM-ag,Measles CPE,NPY-Y2 antag,NPY2 pot ag,NPY Y1 blocker,MDM2 E3 inh,NPY1 antag conf,NPY2 antag ctr
COc1cccc(C(C(=O)NC2CCCC2)N(CC2CCCO2)C(=O)Cc2cccs2)c1 (stereo unspecified),12,.,.,-10,26*,1,8,8
CCOC(=O)CC(NC(=O)Cc1ccccc1)c1ccccc1Cl (stereo unspecified),-24,4,2,4,6,-11,.,.
CCCNNC(=O)C(O)(c1cccc(C)c1)c1cccc(C)c1,-11,5,10,-1,26*,-3,2,7
CCC(C)NC(=O)CSc1nc2c(sc3ccccc32)c(=O)n1CCCN1CCOCC1 (stereo unspecified),22,17,4,-4,2,-22,.,.
COc1ccccc1C1N(c2ccc(Cl)cc2)C(=O)C2CCCN21 (stereo unspecified),13,6,2,-5,-5,8,.,.
O=C(Nc1cccc(Cl)c1)C1C2CCC3C(CCC21)C3(Cl)Cl (stereo unspecified),-13,2,14,8,33*,-17,5,2
O=C(COc1ccccc1Cl)c1ccc2c(c1)CCCC2,-52,32,5,-20,21*,1,11,9
O=C1CCCC/C1=C/Nc1cccc(C(F)(F)F)c1,-1,.,.,0,7,-2,.,.
CSCCC1(C(=O)O)NC(c2ccccc2O)C2C(=O)N(C(C)C)C(=O)C21 (stereo unspecified),7,15,4,0,-4,-20,.,.
Cc1nn(C)c(C(=O)Nc2ccc(Cn3cccn3)cc2)c1[N+](=O)[O-],10,14,0,-11,25*,-20,-1,0
CCOc1ccc(-c2nc(C)c(C(C)=O)n2O)cc1,23,6,-2,1,6,-16,.,.
O=C(CCc1ccc(O)cc1)N/N=C/c1coc2ccccc2c1=O,-6,.,.,14,.,-16,.,.
Cc1cccc(C(C)(C)C)c1OCCCCN1CCCC1,-23,5,9,-17,21*,-11,10,15
Cc1csc(NC(=O)c2cc(-c3ccccc3)nc3ccccc23)n1,-105,14,13,-30,22*,-15,19,12
Cn1c(N)c(C(=O)COC(=O)CC(NC(=O)c2ccccc2Cl)c2ccccc2)c(=O)n(C)c1=O (stereo unspecified),-8,.,.,1,-6,-7,.,.
CCOC(=O)C1(Cc2ccccc2)CCN(Cc2cccn2-c2cccnc2)CC1,-9,.,.,-8,30*,-9,15,8
CCOC(=O)CSc1nnc(COc2cccc(C)c2)o1,10,.,.,-3,5,0,.,.
O=C(Nc1ccccc1Cl)O/N=C/c1ccncc1,-10,.,1,4,7,.,.,.
CS(=O)(=O)Nc1ccc(C(=O)Nc2ccc(S(=O)(=O)N3CCCC3)cc2)cc1,-24,.,.,-4,-3,8,.,.
CSc1cccc(NC(=O)CN(c2ccccc2)S(=O)(=O)N(C)C)c1,44,-1,13,-17,20*,-33,4,4
c1ccc(CN(Cc2ccco2)C(c2ccncc2)c2nnnn2C2CCCC2)cc1 (stereo unspecified),0,8,6,-5,26*,2,12,5
N#Cc1c(N)nc2c3c(sc(=N)c2c1N)NC(=O)CC3c1c(F)cccc1Cl (stereo unspecified),13,14,0,-3,-1,-31,.,.
Cc1nn(C)cc1C(C)NC(=O)c1cc(COc2c(F)cccc2F)on1 (stereo unspecified),-6,.,.,-29,-3,-6,.,.
Cc1cccc(C)c1Nc1nnc(SC(C)C(=O)Nc2c(C)n(C)n(-c3ccccc3)c2=O)s1 (stereo unspecified),-8,30,3,-13,5,-6,.,.
O=C(O)c1cc(-c2ccccc2)n(-c2ccccc2)n1,-20,7,11,-11,24*,-9,5,10
SMILES,NPY-Y1 PAM-ag,Measles CPE,NPY-Y2 antag,NPY2 pot ag,NPY Y1 blocker,MDM2 E3 inh,NPY1 antag conf,NPY2 antag ctr
Cc1ccc(NS(=O)(=O)c2cc([N+](=O)[O-])ccc2NNC(=S)Nc2cc(C)ccc2C)c(C)c1,16,6,-6,11,-6,-3,.,.
Cc1ccccc1CNC(=O)c1ccccc1N,2,1,3,1,-1,-9,.,.
COC(=O)[C@@]1(Cc2ccc(F)cc2)[C@H]2c3cc(C(=O)N4CCCC4)n(Cc4ccc(C(F)(F)F)nc4)c3C[C@H]2CN1C(=O)c1ccccc1,-9,30,16,-3,28*,.,28*,9
CC(C)CCn1c(Oc2ccccc2Cl)nc2c1c(=O)n(C)c(=O)n2C,-52,49*,17,-26,36*,-6,7,8
Clc1ccc(OCCN2CCN(c3ncnc4sccc34)CC2)cc1,-46,21,8,-3,26*,-27,20,20*
O=C(O)c1c(-c2ccccc2)c2oc3ccccc3c2[nH]c1=O,-4,2,7,-1,-1,.,.,.
O=C(O)c1cc(-c2ccccc2)n(-c2ccc(Cl)cc2)n1,-19,.,.,-3,3,-11,.,.
CCc1nccn1S(=O)(=O)c1ccc2ccc(C)cc2c1,-36,1,15,-43,34*,-8,16,15
CCOC(=O)c1ccc(Nc2ncnc3ccc(C)cc23)cc1,-8,5,2,-9,45*,-13,0,5
Cc1oc(-c2ccc(Cl)cc2)nc1CN1CCC(C(=O)NCCCN2CCOCC2)CC1,-38,6,7,3,23*,-5,4,8
Cc1cc(C)cc(OCc2nnc(SCC(=O)N3CCN(c4ccccc4)CC3)o2)c1,-22,21,6,-9,21*,-3,13,17
COc1ccc(-c2csc(Nc3cccnc3)n2)cc1,13,24,-8,29,-11,0,.,.
N=c1n(CCN2CCCC2)c2ccccc2n1CC(O)c1ccc(Cl)c(Cl)c1 (stereo unspecified),-33,.,.,-28,43*,-11,16,29*
